Source: ChEMBL document CHEMBL1141224, “Parallel solution-phase and microwave-assisted synthesis of new S-DABO derivatives endowed with subnanomolar anti-HIV-1 activity” (J Med Chem, 2005)
Active and inactive are the calls of the source. The calls are words filed in the database; no cut-off is given here.

How the values were obtained:
[1] = test system: Human immunodeficiency virus 1; assay: Antiviral activity against HIV1 K103N mutant strain infected MT4 cells by MTT method; type: functional, organism-based; conditions: Human immunodeficiency virus 1, K103N
[2] = test system: Human immunodeficiency virus type 1 reverse transcriptase (Human immunodeficiency virus 1), Q72547 [Y181I]
MT4 [3] = assay: Cytotoxicity against MT4 cells by MTT method; type: functional; conditions: Homo sapiens
Procedure, shortened: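 Mock-infected MT-4 cells exposed to graded drug concentrations. Viability assessed by MTT colorimetric method at day 5. CC50 is the concentration causing 50% death of noninfected cells. Mean of at least two experiments.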

[4] = test system: Human immunodeficiency virus 1; assay: Antiviral activity against HIV1 IRLL98 mutant strain infected MT4 cells by MTT method; type: functional, organism-based; conditions: Human immunodeficiency virus 1, IRLL98, MT4
Procedure, shortened: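 MT-4 cells infected with the HIV-1 mutant strain, or mock-infected for cytotoxicity, in the presence of a range of drug concentrations. Viable cells were counted by MTT colorimetric assay on day 5 post-infection. EC50 is the concentration that blocks 50% of HIV-induced cell death. Values are the mean of at least two experiments. IRLL98 carries RT mutations K101Q, Y181C and G190A, plus NRTI mutations.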

[5] = test system: Human immunodeficiency virus 1; assay: Antiviral activity against wild type HIV1 NL4-3 infected MT4 cells by MTT method; type: functional, organism-based; conditions: Human immunodeficiency virus 1, NL4-3, MT4
Procedure, shortened: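 MT-4 lymphoid cells infected with HIV-1 NL4-3 in the presence of graded drug concentrations. Viable cells counted by MTT colorimetric assay at day 5 post-infection. EC50 is the concentration protecting 50% of cells from HIV-induced death. Mean of at least two experiments.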

[6] = biological target: Human immunodeficiency virus type 1 reverse transcriptase (Human immunodeficiency virus 1) (UniProt Q72547)
[7] = test system: Human immunodeficiency virus 1; assay: Antiviral activity against HIV1 Y188L mutant strain infected MT4 cells by MTT method; type: functional, organism-based; conditions: for EC50: Human immunodeficiency virus 1, Y188L, MT4
[8] = test system: Human immunodeficiency virus type 1 reverse transcriptase (Human immunodeficiency virus 1), Q72547 [K103N]
[9] = test system: Human immunodeficiency virus type 1 reverse transcriptase (Human immunodeficiency virus 1), Q72547 [K103N]; assay: Inhibition of K103N mutant HIV1 reverse transcriptase by [3H]dTTP poly(rA)/oligo(dT) incorporation at 400 uM
Procedure, shortened: (§1)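 RNA-dependent DNA polymerase assay of recombinant RT at 5–10 nM. Template: poly(rA)/oligo(dT) (0.3 μM 3'-OH ends) with 10 μM [3H]-dTTP. Run 10 min at 37 °C with increasing inhibitor. TCA-precipitated product was counted on GF/C filters. Highest concentration tested was 400 μM.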

[10] = biological target: Human immunodeficiency virus type 1 reverse transcriptase (Human immunodeficiency virus 1) (UniProt Q72547); assay: Inhibition of wild type HIV1 reverse transcriptase by [3H]dTTP poly(rA)/oligo(dT) incorporation at 400 uM; procedure, shortened: as §1
MT4 [11] = assay: Cytotoxicity against MT4 cells by MTT method at 11 uM; type: functional, Homo sapiens
[12] = test system: Human immunodeficiency virus type 1 reverse transcriptase (Human immunodeficiency virus 1), Q72547 [Y181I]; assay: Inhibition of Y181I mutant HIV1 reverse transcriptase by [3H]dTTP poly(rA)/oligo(dT) incorporation at 400 uM; procedure, shortened: as §1
[13] = test system: Human immunodeficiency virus 1; assay: Antiviral activity against wild type HIV1 NL4-3 infected MT4 cells by MTT method at 2.3 uM; type: functional; conditions: Human immunodeficiency virus 1, NL4-3, MT4
Procedure, shortened: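 MT-4 cells infected with HIV-1 NL4-3 and exposed to drug. Viable cells measured by MTT assay at day 5 post-infection. Result given as percent inhibition of HIV-induced cell death at the stated micromolar concentration. Mean of at least two experiments.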

[14] = test system: Human immunodeficiency virus 1; assay: Antiviral activity against HIV1 IRLL98 mutant strain infected MT4 cells by MTT method at 11 uM; type: functional; conditions: Human immunodeficiency virus 1, IRLL98, MT4
Procedure, shortened: (§2)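 MT-4 cells infected with the mutant HIV-1 strain and treated with compound. Viable cells were measured by MTT colorimetric assay on day 5 post-infection. The value is the percent inhibition of HIV-induced cell death at the stated micromolar concentration. Values are the mean of at least two experiments.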

[15] = test system: Human immunodeficiency virus 1; assay: Antiviral activity against HIV1 K103N mutant strain infected MT4 cells by MTT method at 62 uM; type: functional; conditions: Human immunodeficiency virus 1, K103N; procedure, shortened: as §2

Compound	EC50 [1] [nM]	ID50 [2] [nM]	CC50 (MT4 [3]) [nM]	EC50 [4] [nM]	EC50 [5] [nM]	ID50 [6] [nM]	EC50 [7] [nM]	ID50 [8] [nM]	ID50 [9]	ID50 [10]	Activity (MT4 [11]) [%]	ID50 [12]	inhibition at 2.3 µM [13] [%]	Inhibition [7] [%]	inhibition at 11 µM [14] [%]	inhibition at 62 µM [15] [%]
Cc1c(O)nc(SCc2cccc(Cl)c2)nc1Cc1c(Cl)cccc1Cl	> 59000	400000	> 59000	4800	310	2300	> 59000	400000	–	–	–	–	–	–	–	–
Cc1c(O)nc(SCc2ccc(C(C)C)cc2)nc1Cc1c(Cl)cccc1Cl	> 58000	–	–	> 57000	–	–	> 58000	–	inactive	inactive	45	inactive	35	–	–	–
Cc1c(O)nc(SCc2ccc([N+](=O)[O-])cc2)nc1Cc1c(Cl)cccc1Cl	11000	220	> 58000	3300	790	9	–	120	–	–	–	–	–	31	–	–
COc1ccc(CCCSc2nc(O)c(C)c(Cc3c(Cl)cccc3Cl)n2)cc1	> 1000	300	1000	110	0.44	37	> 1000	500	–	–	–	–	–	–	–	–
CCCCOc1ccc(CSc2nc(O)c(C)c(Cc3c(Cl)cccc3Cl)n2)cc1	> 3100	–	3100	–	> 3100	2800	> 3100	–	inactive	–	–	inactive	–	–	34	–
COc1ccc(CSc2nc(Cc3c(Cl)cccc3Cl)c(C)c(=O)[nH]2)cc1	4700	150000	32000	47	7	4	> 32000	102000	–	–	–	–	–	–	–	–
Cc1c(O)nc(SCc2ccc(C(C)C)cc2)nc1Cc1c(F)cccc1F	–	–	> 62000	16000	580	3000	> 62000	–	inactive	–	–	inactive	–	–	–	33
